Hits are enriched below; roughly 2.6% of the tested compounds scored in any of these assays.
mABHD4 FP = inhibits mouse alpha/beta hydrolase domain 4 | Q8VD66 | purified mABHD4, FP-Rh probe fluorescence polarization | inhibition, % at 8.92 µM | 370,000 tested, 0.54% active;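 active means inhibition exceeding the mean over every tested compound plus 3 SD, cut at about 30% in these data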;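 further: 0% = plate median of compound wells and 100% = S159A mutant with DMSO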
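Assay system: mABHD4 protein; medium: HEPES pH 7.0, NaCl, Pluronic buffer; dosing: 8.92 µM, single dose; schedule: 45 min + 60 min at 25 °C; signal: FP readout, ex 525 nm / em 598 nm; read-out: normalized percent inhibition of probe labeling; repeats: single replicate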
TCR-CD3 inh = blocks the human TCR-CD3 interaction | TAMRA-labeled TCR probe fluorescence, biochemical | inhibition, % at 9.4 µM | 360,000 tested, 0.37% active | AID 651800; in the data active means inhibition above about 19%;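 further: recombinant mutant TCR 2C K166C tagged with TAMRA read by polarization; 0% = receptor in buffer alone and 100% = receptor with positive control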
PRMT1 FP inh = inhibitors of human PRMT1; Q99873; recombinant PRMT1, activity-based probe fluorescence polarization; inhibition, % at 2.79 µM; 370,000 tested, 1.3% active; AID 652257;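 active means inhibition above about 21% made by adding two undisclosed values, limit read from the data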
Target sequence (Q99873 whole entry, looked up): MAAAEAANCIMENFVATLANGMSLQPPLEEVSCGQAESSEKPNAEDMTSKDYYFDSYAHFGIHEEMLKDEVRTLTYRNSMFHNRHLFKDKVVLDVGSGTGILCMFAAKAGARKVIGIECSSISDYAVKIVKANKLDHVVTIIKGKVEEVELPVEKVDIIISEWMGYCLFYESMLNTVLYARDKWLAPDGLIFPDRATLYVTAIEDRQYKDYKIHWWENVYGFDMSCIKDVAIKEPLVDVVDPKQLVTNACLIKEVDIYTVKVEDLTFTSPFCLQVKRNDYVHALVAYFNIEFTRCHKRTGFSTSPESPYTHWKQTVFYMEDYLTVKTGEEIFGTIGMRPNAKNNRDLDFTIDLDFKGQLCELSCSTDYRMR
SIAE primary = human SIAE inhibition, primary screen. Q9HAT2. SIAE FP-Rh probe binding, fluorescence polarization. inhibition, % at 9.66 µM. 370,000 tested, 0.69% active. AID 1053197;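 active means inhibition above a cutoff: mean of compounds within the control limits plus 3 SD of those, cut at about 17% in these data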;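 further: 0% = plate median of compound wells and 100% = probe without SIAE protein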
HTRA1 inh = inhibitors of human serine peptidase HTRA1; Q92743; recombinant HTRA1, FP-rhodamine activity-based probe, fluorescence polarization; inhibition, % at 5.96 µM; 340,000 tested, 0.5% active; AID 504803; in the data active means inhibition above about 36%;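 further: 0% = enzyme with DMSO and 100% = wells lacking enzyme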
* = called active by the depositor.

Cc1ccc(S(=O)(=O)N2CCC3(CC2)OCCN3S(=O)(=O)c2cccs2)cc1 was read as mABHD4 FP -1, TCR-CD3 inh 12, PRMT1 FP inh 2, SIAE primary -8 and HTRA1 inh -8.
Screening Cc1ccc2[nH]c3c(c2c1)CN(C(=O)CN1CCN(C(=O)c2ccco2)CC1)CC3 returned mABHD4 FP 1, TCR-CD3 inh -7, PRMT1 FP inh 21* and SIAE primary 3.
`O=S(=O)(O)c1cc(O)c2ccc(Nc3ccccc3)cc2c1` gave mABHD4 FP 63*, TCR-CD3 inh 35*, PRMT1 FP inh 28*, SIAE primary 14 and HTRA1 inh 21.
Screening COc1cc2ccccc2cc1C(=O)O returned mABHD4 FP 5, TCR-CD3 inh 5, PRMT1 FP inh 1, SIAE primary 9 and HTRA1 inh -2.
O=C1c2c([N+](=O)[O-])cc([N+](=O)[O-])cc2S(=O)N1Cc1ccccc1 (stereo unspecified) was read as mABHD4 FP 10, TCR-CD3 inh 6, PRMT1 FP inh 21*, SIAE primary 2 and HTRA1 inh -1.
`O=C(O)c1cccc(-c2ccc(/C=c3/sc4nc5ccccc5n4c3=O)o2)c1` gave mABHD4 FP 15, TCR-CD3 inh 15, PRMT1 FP inh 24*, SIAE primary -14 and HTRA1 inh -5.
`CCN(CC)c1ccc2cc(NC(=O)CCC(=O)O)c(=O)oc2c1` gave mABHD4 FP 58*, TCR-CD3 inh 16, PRMT1 FP inh 34*, SIAE primary 9 and HTRA1 inh 19.
For CCC(C)(C)c1ccc(OCC(=O)Nc2ccncc2)cc1 the results were mABHD4 FP -15, TCR-CD3 inh 5, PRMT1 FP inh 0, SIAE primary -5 and HTRA1 inh -16.
For COC(=O)c1ccc(N)c2c(N)ccc(C(=O)OC)c12 the results were mABHD4 FP 20, TCR-CD3 inh 5, PRMT1 FP inh 5 and SIAE primary 10.
Screening Cc1cccc(N=C2NC(=O)S/C2=C\c2ccco2)c1 returned mABHD4 FP -75, TCR-CD3 inh -8, PRMT1 FP inh 21*, SIAE primary 1 and HTRA1 inh 24.
For CCOCCCN(C(=O)CNC(=O)c1ccco1)C(C(=O)NC1CCCC1)c1cccc(OC)c1 (stereo unspecified) the results were mABHD4 FP 4, TCR-CD3 inh 4, PRMT1 FP inh 0, SIAE primary -11 and HTRA1 inh 1.
For Cc1nnc(SCC(=O)c2ccc(S(=O)(=O)N3CCOCC3)cc2)n1-c1ccccc1 the results were mABHD4 FP -6, TCR-CD3 inh -4, PRMT1 FP inh 28*, SIAE primary -2 and HTRA1 inh 1.
`CC(=O)Nc1ccc(SC[C@H](CC(C)C)N2CCN(CC(C)C)CCC2=O)cc1` gave mABHD4 FP -6, TCR-CD3 inh 2, PRMT1 FP inh 23*, SIAE primary -1 and HTRA1 inh -6.
Screening C[C@@H]1ON(C)[C@H]2C[C@H]3c4cc(-c5cccc(Cl)c5)ccc4CCN3C[C@@H]12 returned mABHD4 FP 3, TCR-CD3 inh 8, PRMT1 FP inh -1 and SIAE primary -7.
Screening C[C@@H]1CN([C@@H](C)CO)C(=O)CCCn2nncc2CO[C@H]1CN(C)Cc1cccnc1 returned mABHD4 FP 3, TCR-CD3 inh 1, PRMT1 FP inh -1, SIAE primary 2 and HTRA1 inh -4.
`O=C(/C=C/c1ccccc1)Nc1cccc(C(=O)NCCc2ccccc2)c1` gave mABHD4 FP -17, TCR-CD3 inh 9, PRMT1 FP inh -4, SIAE primary -12 and HTRA1 inh -22.
For NS(=O)(=O)c1cccc(NS(=O)(=O)c2ccc3ccccc3c2)c1 the results were mABHD4 FP -7, TCR-CD3 inh -8, PRMT1 FP inh 1, SIAE primary -1 and HTRA1 inh 3.
`Cc1cc(C(=O)NNC(=O)/C=C/c2ccco2)c(C)o1` gave mABHD4 FP 0, TCR-CD3 inh -3, PRMT1 FP inh 23*, SIAE primary -1 and HTRA1 inh -5.
For COc1ccc(S[C@]2(C(=O)N(C)C)CC(=O)N(c3ccc(Cl)cc3)[C@@H]2c2ccc(OC)cc2)cc1 the results were mABHD4 FP -16, PRMT1 FP inh -2 and SIAE primary 0.
For CC(=O)NC1C(=O)N(CCN2CCOCC2)c2ccc(Cl)cc21 (stereo unspecified) the results were mABHD4 FP 9, TCR-CD3 inh 4, PRMT1 FP inh 22*, SIAE primary 1 and HTRA1 inh -1.
For O=C1CC(Sc2cccs2)C(=O)N1c1ccccc1 (stereo unspecified) the results were mABHD4 FP -1, TCR-CD3 inh 8, PRMT1 FP inh 49*, SIAE primary 6 and HTRA1 inh 0.
`Cn1c(SCC(=O)c2ccc3c(c2)OCO3)nnc1C1COc2ccccc2O1` (stereo unspecified) gave mABHD4 FP -9, TCR-CD3 inh 7, PRMT1 FP inh 22*, SIAE primary -4 and HTRA1 inh 7.
Cc1occc(=O)c1OC(=O)Nc1ccc(Cl)c(Cl)c1 was read as mABHD4 FP -94, TCR-CD3 inh 73*, PRMT1 FP inh -3, SIAE primary -177 and HTRA1 inh -88.
Nc1cc(C(=O)O)c(N)c2c1C(=O)c1ccccc1C2=O was read as HTRA1 inh 82*.
`CN1CCN(S(=O)(=O)c2cccc(C(=O)Nc3sc4c(c3-c3nc5ccccc5[nH]3)CCCC4)c2)CC1` gave mABHD4 FP 3, TCR-CD3 inh -5, PRMT1 FP inh 1, SIAE primary 25* and HTRA1 inh -8.
O=C1/C(=C/c2ccc(O)c([N+](=O)[O-])c2)SC(=S)N1Cc1ccccc1 was read as mABHD4 FP 5, TCR-CD3 inh 1, PRMT1 FP inh -3, SIAE primary 3 and HTRA1 inh 3.
For c1ccc2c(c1)-c1ccccc1C2N1CCOCC1 the results were mABHD4 FP -2, TCR-CD3 inh -1, PRMT1 FP inh 24*, SIAE primary -3 and HTRA1 inh 4.
Screening CCCCCC(=O)Nc1ccc(C(=O)CN2C(=O)NC3(CCCCCC3)C2=O)cc1 returned mABHD4 FP -9, TCR-CD3 inh 4, PRMT1 FP inh 5, SIAE primary -5 and HTRA1 inh -11.
CC(=O)c1cc(F)c(N2CCN(CCC#N)CC2)cc1C was read as mABHD4 FP 3, TCR-CD3 inh -3, PRMT1 FP inh -4, SIAE primary 27* and HTRA1 inh -4.
For O=C1/C(=C\c2ccccn2)SC(=S)N1Nc1ncc(C(F)(F)F)cc1Cl the results were HTRA1 inh -3.
`C=CCN1C[C@H](COC(=O)CSc2ccccc2)Oc2cccc(F)c2S1(=O)=O` gave mABHD4 FP 1, TCR-CD3 inh -2, PRMT1 FP inh 3 and SIAE primary -3.

Assay outcomes from PubChem BioAssay.
